Assay outcomes deposited in PubChem BioAssay by Broad Institute.
A selection: hits, their analogues and other compounds. The true share with any hit is near 1.5%.
RAD52 anneal inh = blocks human RAD52 DNA annealing; inhibition, % at 18.7 µM; recombinant RAD52 DNA annealing, FRET fluorescence; P43351; actives 0.46% (n = 360,000);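 active = every replicate showing at least 50% inhibition; inconclusive = mean inhibition at least 50% but not in every replicate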
MLL AF4-AF9 inh = MLL-AF4/AF9 protein interaction inhibition. P42568. AlphaScreen, biotin-AF4 peptide binding to FLAG-AF9. inhibition, % at 10 µM. actives 0.47% (n = 350,000);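 active = every replicate reaching a set inhibition limit, whatever the replicate mean, cut at about 25% in these data; inconclusive = mean inhibition reaches that limit but some replicates miss it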;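 also: 0% = plate neutral control median and 100% = total signal loss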
S100A4 inh HTS = S100A4-myosin IIA interaction inhibition; P26447; S100A4/TAMRA-MyoIIA peptide fluorescence polarization; inhibition, % at 10.7 µM; actives 0.14% (n = 360,000); AID 652163;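 active = mean inhibition of at least 70% across replicates, with every replicate also reaching that level; inconclusive = mean inhibition reaches 70% but some replicates fall short; inactive = mean inhibition below 70%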
Target sequence (P26447 whole entry, looked up): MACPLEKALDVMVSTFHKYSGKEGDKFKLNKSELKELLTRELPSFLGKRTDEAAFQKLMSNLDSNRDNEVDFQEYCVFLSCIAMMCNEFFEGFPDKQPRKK
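Compound dosing: one dose per compound; test system: human S100A4 monomer with TAMRA-labelled myosin IIA peptide; probe or stimulus: TAMRA-labelled myosin IIA heavy-chain peptide probe, 5 nM; medium: HEPES buffer with Ca2+, pH 7.2; schedule: 5 min incubation before reading; benchmarks: neutral control DMSO, positive control TFP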
dFosB act = mouse delta FosB homodimer activation; P13346; purified delta FosB, TAMRA-CDK5 oligo fluorescence polarization; percent of positive-control signal above neutral wells; activation, % at 25 µM; actives 0.99% (n = 340,000); AID 493131;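 active = mean activation above about 17%, with every replicate also reaching it, limit read from the data, passing the limit was not always enough; inconclusive = only one of the two conditions met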
Target sequence (P13346 whole entry, looked up): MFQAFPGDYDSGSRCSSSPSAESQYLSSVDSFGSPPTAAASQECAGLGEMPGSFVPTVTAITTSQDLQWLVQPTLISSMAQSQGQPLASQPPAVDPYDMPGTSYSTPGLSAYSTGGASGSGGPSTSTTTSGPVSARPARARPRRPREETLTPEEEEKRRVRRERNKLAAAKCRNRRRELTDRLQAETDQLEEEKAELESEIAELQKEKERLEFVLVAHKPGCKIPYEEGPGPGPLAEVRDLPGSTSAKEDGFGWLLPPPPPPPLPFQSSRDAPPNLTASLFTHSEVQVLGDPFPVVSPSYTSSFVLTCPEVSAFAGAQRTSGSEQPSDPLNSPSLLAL
RAD54 inh = RAD54 (human) branch migration inhibition | AID 602329 | RAD54 Holliday junction branch migration, FAM/BHQ fluorescence | actives 0.14% (n = 360,000) | inhibition, % at 10.4 µM;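 active = mean normalized replicate activity at least 40 and at least half of replicates scoring 40 or more; inconclusive = only one of the two criteria met; inactive = mean below 40 and under half of replicates reaching 40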;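 also: 0% = median of neutral control wells and 100% = median of positive control wells; inhibitors cause a drop in the FAM fluorescence signal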
DNA binder FP = binds DNA, flagging false RAD52 inhibitor hits; actives 8% (n = 1,000); AC50, µM; Salmon sperm DNA/acridine orange FP displacement, DNA binding; shares compounds with RAD52 anneal inh;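 active = fitted half-maximal concentration for signal loss at or below twice the highest dose tested, in every separate run, actives reach about 64 µM in these data; inconclusive = runs disagree, or flat partial signal loss, or poor fit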
An asterisk follows results filed as active.

For COc1cc2c(cc1OC)CN(c1nc(CN3CCCC3)nc3sc(C)c(C)c13)CC2 the results were RAD52 anneal inh 65.3*, MLL AF4-AF9 inh 17.2, S100A4 inh HTS -8.5, dFosB act 5.7 and DNA binder FP inactive.
CCCCCCCCCCOC(=O)Cn1c(COc2ccc(Cl)cc2)[n+](C)c2ccccc21 was read as RAD52 anneal inh 76.5*, MLL AF4-AF9 inh 42.3*, S100A4 inh HTS -18.5, dFosB act -118.4, RAD54 inh 56.9* and DNA binder FP inactive.
For O=C(CCCCCn1c(=S)[nH]c2ccc(Br)cc2c1=O)NCC1CCCO1 (stereo unspecified) the results were dFosB act -4.0 and RAD54 inh 0.4.
`Cc1nc(Nc2ccc(Cl)c(Cl)c2)sc1C(=O)Nc1ccccc1` gave RAD52 anneal inh -3.0, MLL AF4-AF9 inh 0.5, S100A4 inh HTS -1.6, dFosB act -15.4 and RAD54 inh 3.4.
For CCN1CCN(c2ccc(N=Cc3ccc(O)cc3O)cc2)CC1 the results were RAD52 anneal inh 91.1*, MLL AF4-AF9 inh 13.6, S100A4 inh HTS -8.8, dFosB act -3.8 and DNA binder FP inactive.
For O=C(NCCNC(=O)c1ccccc1)c1ccccc1 the results were RAD52 anneal inh 52.5*, MLL AF4-AF9 inh 8.9, S100A4 inh HTS 9.7, dFosB act -2.2, RAD54 inh 19.0 and DNA binder FP inactive.
CN(C)CCCNC(=S)NCC(c1ccc(Cl)cc1Cl)c1c[nH]c2ccccc12 (stereo unspecified) was read as RAD52 anneal inh 56.3*, MLL AF4-AF9 inh 35.3*, S100A4 inh HTS -0.9, dFosB act 6.3, RAD54 inh -6.8 and DNA binder FP inactive.
For CN(C)CCCNc1oc(/C=C/c2cccs2)nc1S(=O)(=O)c1ccccc1 the results were RAD52 anneal inh 51.8*, MLL AF4-AF9 inh 0.6, S100A4 inh HTS -1.3, dFosB act -1.2, RAD54 inh 5.0 and DNA binder FP inactive.
Screening Cc1cccc(/C=C/C(=O)c2ccc(NC3=NCCCS3)cc2)c1 returned RAD52 anneal inh 54.4*, MLL AF4-AF9 inh 12.8, S100A4 inh HTS -3.3, dFosB act 12.6 and DNA binder FP inactive.
`Cc1noc(C)c1S(=O)(=O)N(C)C[C@@H]1OCCCC[C@@H](C)Oc2ccc(NS(C)(=O)=O)cc2C(=O)N([C@@H](C)CO)C[C@H]1C` gave RAD52 anneal inh 10.4, MLL AF4-AF9 inh -10.6, S100A4 inh HTS 1.8 and RAD54 inh -9.4.
Screening O=C(C[C@H]1CC[C@@H]2[C@H](COC[C@H](O)CN2Cc2cc(F)cc(F)c2)O1)NC1CCCC1 returned RAD52 anneal inh 8.3, MLL AF4-AF9 inh 1.5, S100A4 inh HTS 0.0 and RAD54 inh -0.1.
CCCNC(=O)N1[C@H](C#N)[C@H](c2ccc(C3=CCCCC3)cc2)[C@@H]1CO was read as RAD52 anneal inh 7.1, MLL AF4-AF9 inh 3.0, S100A4 inh HTS -4.0 and RAD54 inh -8.6.
`NC1=NC(c2cccc(O)c2)n2c(nc3ccccc32)N1` (stereo unspecified) gave dFosB act 0.2 and RAD54 inh 2.3.
CN(C(=O)c1cccc(NC(=O)Cc2ccc(NC(=O)C3CCN(C(=O)c4ccccc4)CC3)cc2)c1)C1CCC1 was read as RAD52 anneal inh -7.9, MLL AF4-AF9 inh 7.7, S100A4 inh HTS -8.3, dFosB act 1.7 and RAD54 inh 0.4.
NC(N)=N/N=C(\N=Nc1ccccc1)c1ccc(Cl)cc1 was read as RAD52 anneal inh 74.1*, MLL AF4-AF9 inh 34.7*, S100A4 inh HTS 2.1, dFosB act 1.9 and DNA binder FP inactive.
CCCCN(CCCNC(=S)NCCCc1cnc[nH]1)c1ccc(Br)cn1 was read as RAD52 anneal inh 55.4*, MLL AF4-AF9 inh 22.6, S100A4 inh HTS -9.9, RAD54 inh 0.5 and DNA binder FP inactive.
Screening CCCCCCCCCCOC(=O)Cn1c(COc2cccc(C)c2)[n+](C)c2ccccc21 returned RAD52 anneal inh 79.5*, MLL AF4-AF9 inh 13.2, S100A4 inh HTS 0.9, dFosB act inconclusive, RAD54 inh 52.1* and DNA binder FP inconclusive.
For COc1cccc(-c2cc3nc(NCc4cccnc4)n(C)c(=O)c3s2)c1 the results were RAD52 anneal inh 25.9, MLL AF4-AF9 inh -0.6, S100A4 inh HTS 13.1 and RAD54 inh 4.4.
`COc1ccc(CN(C)C[C@@H]2OCCCC[C@H](C)Oc3ccc(NC(=O)NC(C)C)cc3C(=O)N([C@H](C)CO)C[C@@H]2C)cc1` gave RAD52 anneal inh 10.0, MLL AF4-AF9 inh -9.9, S100A4 inh HTS 23.6 and RAD54 inh -0.1.
Screening Cc1ccc2c(c1)c1c(n2CC(O)CNC(C)(C)C)CCCC1 (stereo unspecified) returned RAD52 anneal inh 52.2*, MLL AF4-AF9 inh 1.8, S100A4 inh HTS -5.8, dFosB act 7.6, RAD54 inh 11.9 and DNA binder FP inactive.
`COc1ccc(NC(=O)N[C@@H]2CC[C@@H](CC(=O)NC3CCCCC3)O[C@H]2CO)cc1` gave RAD52 anneal inh -2.7, MLL AF4-AF9 inh -2.1, S100A4 inh HTS 3.6 and RAD54 inh -6.8.
COCCNC(=O)C[C@@H]1CC[C@H]2[C@@H](COC[C@H](O)CN2S(=O)(=O)c2ccccc2C)O1 was read as RAD52 anneal inh 19.3, MLL AF4-AF9 inh -2.1, S100A4 inh HTS 0.9 and RAD54 inh -7.0.
Screening CNC(=O)C[C@@H]1CC[C@@H]2[C@@H](COc3ccc(NC(=O)Nc4ccc(Cl)cc4)cc3C(=O)N2C)O1 returned RAD52 anneal inh -7.4, MLL AF4-AF9 inh 1.1, S100A4 inh HTS 2.4 and RAD54 inh -2.8.
O=C(CN1CCCCC1)Nc1ccc(N2CCCCCC2)cc1 was read as RAD52 anneal inh 61.7*, MLL AF4-AF9 inh 31.0*, S100A4 inh HTS 3.4, dFosB act -6.6 and DNA binder FP inactive.
Screening COc1ccc2c3c([nH]c2c1)[C@H](CO)N(C(=O)Nc1ccc(F)cc1)CC31CCN(Cc2cc(F)ccc2F)CC1 returned RAD52 anneal inh 14.3, MLL AF4-AF9 inh 3.5 and S100A4 inh HTS -7.5.
For CC(=O)N1CCN(c2ccc(S(=O)(=O)NCCN(C(C)C)C(C)C)cc2[N+](=O)[O-])CC1 the results were dFosB act -2.9.
For CN(C)C(=O)C[C@H]1C[C@H]2c3cc(NC(=O)CC4CC4)ccc3O[C@H]2[C@@H](CO)O1 the results were RAD52 anneal inh 3.5, MLL AF4-AF9 inh -1.6, S100A4 inh HTS -0.6 and RAD54 inh 9.7.
Screening O=C(Nc1ccc(CN2CCOCC2)cc1)c1ccc(-c2ccc(Br)cc2)o1 returned RAD52 anneal inh 51.0*, MLL AF4-AF9 inh 15.8, S100A4 inh HTS -0.4, dFosB act -24.9, RAD54 inh 2.0 and DNA binder FP inactive.
`C[C@@H]1CN([C@@H](C)CO)C(=O)Cc2cc(NC(=O)Cn3cnnn3)ccc2O[C@H]1CN(C)Cc1ccc(C(=O)Nc2ccccc2N)cc1` gave RAD52 anneal inh 7.0, MLL AF4-AF9 inh 1.6 and S100A4 inh HTS 9.0.
